# Laboratory results published in ChEMBL document CHEMBL3286391, “High content screening of diverse compound libraries identifies potent modulators of tubulin dynamics” (ACS Med Chem Lett, 2014).
# Calls of active or inactive are those of the source. The calls are words filed in the database; no cut-off is given here.
# Experiments:
# [1] = tested on: U2OS; assay: Induction of mitotic arrest in human U2OS cells assessed as mitotic index after 20 hrs by microscopic analysis
# [2] = tested on: U2OS; assay: Growth inhibition of human U2OS cells after 72 hrs by sulforhodamine B assay; format: functional
# Procedure, shortened: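 GI50 in U2OS cells. Mean of at least two independent experiments, each in triplicate.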
# [3] = species: Sus scrofa; assay: Inhibition of porcine alpha/beta tubulin polymerization at 10 uM after 1 hr by spectrophotometric analysis
# Procedure, shortened: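 Tubulin (3 mg/mL) incubated with compound (10 μM) and GTP at 37 °C for 1 h to monitor polymerization.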
# [4] = species: Sus scrofa; assay: Displacement of colchicine from porcine alpha/beta tubulin assessed as decrease in colchicine fluorescence intensity after 1 hr by spectrophotometric analysis
# Procedure, shortened: (§1)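 Colchicine (3 μM), tubulin (3 μM) and compound incubated 1 h at 37 °C. Colchicine fluorescence intensity read at ex/em 365/435 nm. Nocodazole served as positive control. Mean ± s.e.m. of one experiment run in triplicate.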
# [5] = species: Sus scrofa; assay: Displacement of BODIPY-FL-vinblastine from porcine alpha/beta tubulin at 20 to 60 uM after 20 hrs by fluorescence polarization assay
# Procedure, shortened: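 Fluorescence polarization assay with FL-BODIPY-vinblastine tracer (2 μM) and tubulin (2 μM). Unlabeled vinblastine served as positive control. Ex/em 485/520 nm. Mean ± s.e.m. of one experiment run in triplicate.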
# [6] = Solubility of the compound; format: physicochemical
# [7] = species: Sus scrofa; assay: Displacement of colchicine from porcine alpha/beta tubulin assessed as decrease in colchicine fluorescence intensity at 5 to 20 uM after 1 hr by spectrophotometric analysis relative to control
# Procedure, shortened: as §1
# [8] = Stability of the compound; format: physicochemical
# [9] = target: Tubulin (Homo sapiens) (UniProt P68371+Q9H4B7+P0DPH7+P68366+Q13509+Q71U36+P04350+Q3ZCM7+P07437+P68363+Q9BQE3+Q6PEY2+Q13885+Q9BVA1+Q9BUF5); assay: Binding affinity to tubulin in human U2OS cells assessed as disruption of tubulin network at 100 nM after 20 hrs by DAPI staining-based confocal microscopic analysis; format: cell-based
# Procedure, shortened: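 U2OS cells treated with compound, then stained with DAPI and an α-tubulin antibody. Tubulin network imaged by confocal microscopy.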
# [10] = Solubility of the compound at >1 uM; format: physicochemical
# [11] = tested on: U2OS; assay: Induction of mitotic arrest in human U2OS cells at 50 uM after 72 hrs by microscopic analysis relative to control; format: functional; settings: in the assay text read “after 20 hrs” for “after 72 hrs”
# Procedure, shortened: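 Primary screen in U2OS cells at a single 50 μM concentration, in triplicate. Cells stained for phospho-histone H3 with Hoechst counterstain and imaged by automated high content microscopy. Percentage of mitotically arrested cells calculated by algorithm.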
# [12] = tested on: U2OS; assay: Induction of mitotic arrest in human U2OS cells assessed as mitotic index after 72 hrs by microscopic analysis; format: functional, cell-based; settings: in the assay text read “after 20 hrs” for “after 72 hrs”
# Procedure, shortened: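 Phenotypic high content assay in U2OS osteosarcoma cells. Cells stained for phosphorylated histone H3 (mitotic marker) and Hoechst, imaged on an automated high content microscope. An algorithm scores the percentage of cells arrested in mitosis. MI EC50 is the mean of at least two independent experiments, each in triplicate.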
SMILES,EC50 [1] [nM],GI50 [2] [nM],other results
O=C(Cc1ccc(-c2ccccc2)cc1)NCc1ccncc1,16600,,
COc1cc(-c2ccc(CC(=O)NCc3ccco3)cc2)cc(OC)c1OC,> 40000,,
COC(=O)c1ccc(-c2ccc(CC(=O)NCc3ccco3)cc2)cc1,73,24,
CN(Cc1ccccc1)C(=O)Cc1ccc(-c2ccccc2)cc1,29900,,
C[C@@H](NC(=O)Cc1ccc(-c2ccccc2)cc1)c1ccccc1,4830,,
COC(=O)c1ccc(-c2ccc(CC(=O)NCc3ccccc3)cc2)cc1,81,27,
O=C(NCc1ccco1)c1ccc(C(=O)c2ccccc2)cc1,> 40000,,
O=C(NCc1ccco1)c1ccc(-c2ccccc2)cc1,> 40000,,
O=C(Cc1ccc(-c2ccccc2)cc1)Nc1ccccc1,> 40000,,
O=C(NCc1ccco1)c1cc2ccccc2o1,> 40000,,
O=C(Cc1ccc(-c2ccccc2)cc1)NCc1cccc(Br)c1,> 40000,,inhibition [3]: inactive
CC(C)CNC(=O)Cc1ccc(-c2ccccc2)cc1,> 40000,,
O=C(Cc1ccc(-c2ccc(C(=O)O)cc2)cc1)NCc1ccco1,> 20000,,
Cc1ccc(-c2ccc(CC(=O)NCc3ccco3)cc2)cc1F,340,100,
CNC(=O)c1ccc(-c2ccc(CC(=O)NCc3ccco3)cc2)cc1,51,21,inhibition [4]: Dose-dependent effect; inhibition [5]: inactive; solubility [6]: soluble; inhibition [3]: Active; Imax [7]: 45%; Stability [8]: Stable; Activity [9]: Active
O=C(Cc1ccc(-c2ccccc2)cc1)NCc1ccccc1,250,,
CC(=O)c1ccc(-c2ccc(CC(=O)NCc3ccco3)cc2)cc1,76,24,

SMILES,EC50 [1] [nM],GI50 [2] [nM],other results
C[C@H](NC(=O)Cc1ccc(-c2ccccc2)cc1)c1ccccc1,> 40000,,
COc1c(C)cc(-c2ccc(CC(=O)NCc3ccco3)cc2)cc1C,1170,603,
CC(=O)c1ccc(-c2ccc(CC(=O)NCc3ccccc3)cc2)cc1,28,11,Activity [9]: Active; solubility [10]: Insoluble
O=C(Cc1ccc2ccccc2c1)NCc1ccco1,12900,,
O=C(Cc1ccc(-c2ccc3c(c2)OCO3)cc1)NCc1ccco1,144,31,
COC(=O)Nc1nc2cc(C(=O)c3cccs3)ccc2[nH]1 [NOCODAZOLE],50,,inhibition [3]: Active; Imax [7]: 85%
CC(=O)c1ccccc1-c1ccc(CC(=O)NCc2ccco2)cc1,12900,,
O=C(NCc1ccco1)c1cnc2ccccc2c1,> 40000,,
O=C(Cc1ccc(-c2ccccc2)cc1)NCc1ccco1,510,150,Activity [11]: 40%; inhibition [12]: Dose-dependent effect; inhibition [3]: Active
O=C(Cc1ccc(-c2ccc(OC(F)(F)F)cc2)cc1)NCc1ccco1,,120,
COc1ccc(CNC(=O)Cc2ccc(-c3ccccc3)cc2)cc1,1900,,
CC(=O)Nc1cccc(-c2ccc(CC(=O)NCc3ccco3)cc2)c1,490,120,
N#Cc1ccc(-c2ccc(CC(=O)NCc3ccco3)cc2)cc1,526,111,inhibition [3]: Active
O=C(NCc1ccco1)c1ccccc1-c1ccccc1,> 40000,,
O=C(Cc1ccc(-c2ccccc2)cc1)NCc1ccccn1,9700,,
CC(C)CNC(=O)c1ccc(-c2ccc(CC(=O)NCc3ccco3)cc2)cc1,101,46,
